As a reminder, the half-life is how long it takes for the measured level to halve. Higher therefore signals slow decline. As usually defined, the Ki is a dissociation constant, usually derived from enzyme kinetics or from competition with a known ligand. Lower therefore signals higher affinity. One may read the EC50 as the concentration giving half of the maximal effect. Read a high EC50 as lower potency in that assay.

From ChEMBL document CHEMBL2177071, “The effect of Pro(2) modifications on the structural and pharmacological properties of endomorphin-2” (J Med Chem, 2012) come the findings set out here.

Data set [1] is described as follows: Half life in Wistar rat brain homogenate. The format is ADME, tissue-based. The gist of the method: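 Peptide incubated in crude rat brain membrane homogenate with a protein content of 4.7 mg/mL, and its disappearance followed over time. Half-life is calculated from pseudo-first-order kinetics. Means of at least three individual experiments ± SEM.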
In data set [2] the target is Delta-type opioid receptor (Rattus norvegicus) (UniProt P33533). The data set is described as follows: (§1) Displacement of [3H][Ile5,6]deltorphin 2 from delta opioid receptor in Wistar rat brain membranes. It is filed as cell membranes. The following applies: Membrane. The gist of the method: (§2)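 Competitive displacement in crude rat brain membrane preparation, with the test peptide at a range of concentrations. Ki is calculated from EC50 by Cheng–Prusoff, Ki = EC50/(1+[ligand]/Kd), using Kd values from the literature. Means ± SEM, n ≥ 3.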
A general note: In a radioligand displacement assay an active substance lowers the binding of a labelled ligand.

Data set [3] concerns the target Delta-type opioid receptor (Rattus norvegicus, UniProt P33533). The data set is described as §1. The format is cell membranes, Membrane. The gist of the method:
as §2

The target of data set [4] is T1, Mu-type opioid receptor (Rattus norvegicus, UniProt P33535). The data set is described as follows: Agonist activity at mu opioid receptor in Wistar rat brain membranes after 60 mins by [35S]GTPgammaS binding assay. The format is functional, cell membranes, Membrane.
Data set [5] deals with T1, Mu-type opioid receptor. It is filed as cell membranes, Wistar, Membrane.

T1 sequence (P33535 whole entry): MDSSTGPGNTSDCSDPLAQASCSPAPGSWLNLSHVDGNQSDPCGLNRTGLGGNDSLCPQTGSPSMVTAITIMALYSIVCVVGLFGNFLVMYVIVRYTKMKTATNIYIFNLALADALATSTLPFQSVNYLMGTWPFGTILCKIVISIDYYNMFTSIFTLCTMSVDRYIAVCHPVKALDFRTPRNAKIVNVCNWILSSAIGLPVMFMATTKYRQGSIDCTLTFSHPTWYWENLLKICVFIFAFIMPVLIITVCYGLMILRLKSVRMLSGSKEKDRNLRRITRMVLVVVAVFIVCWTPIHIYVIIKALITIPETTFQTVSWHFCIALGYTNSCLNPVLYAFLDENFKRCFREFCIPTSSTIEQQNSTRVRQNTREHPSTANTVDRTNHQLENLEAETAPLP
Sequence of Delta-type opioid receptor (P33533 whole entry): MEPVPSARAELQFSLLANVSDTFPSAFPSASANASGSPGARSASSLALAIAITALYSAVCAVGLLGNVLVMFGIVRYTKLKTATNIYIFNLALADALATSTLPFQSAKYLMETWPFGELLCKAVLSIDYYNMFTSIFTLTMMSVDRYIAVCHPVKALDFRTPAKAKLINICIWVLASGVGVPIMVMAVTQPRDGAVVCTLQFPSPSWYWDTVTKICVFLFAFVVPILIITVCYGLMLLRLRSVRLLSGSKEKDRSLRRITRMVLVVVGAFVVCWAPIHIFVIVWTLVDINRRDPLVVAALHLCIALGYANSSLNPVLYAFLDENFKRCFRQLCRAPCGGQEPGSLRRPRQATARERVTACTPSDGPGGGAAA
Sequence of Delta-type opioid receptor (Rattus norvegicus) (P33533 whole entry): as above

In data set [1], `NC(=O)[C@H](Cc1ccccc1)NC(=O)[C@H](Cc1ccccc1)NC(=O)[C@H]1CC=CC[C@H]1NC(=O)[C@@H](N)Cc1ccc(O)cc1` gave a half-life above 1200 min. Further, the Activity entry in data set [2] was “Dose-dependent effect”. Moreover, affinity in data set [3] was put at a Ki of 1030 nM.

The compound `NC(=O)[C@H](Cc1ccccc1)NC(=O)[C@H](Cc1ccccc1)NC(=O)[C@@H]1C[C@@H](O)CN1C(=O)[C@@H](N)Cc1ccc(O)cc1` came in with a half-life in data set [1] of 17 min. In addition, the midpoint of the response in data set [4], the EC50, lay at 66 nM. Also, the Activity result in data set [2] was “Dose-dependent effect”. Also, the Ki in data set [3] was above 10000 nM; in data set [5] it was 44 nM.

As to `NC(=O)[C@H](Cc1ccccc1)NC(=O)[C@H](Cc1ccccc1)NC(=O)[C@@H]1CC=C[C@@H]1NC(=O)[C@@H](N)Cc1ccc(O)cc1`, the Activity result in data set [2] is “Dose-dependent effect”. The compound further yielded a Ki in data set [3] above 10000 nM.

Consider `NC(=O)[C@H](Cc1ccccc1)NC(=O)[C@H](Cc1ccccc1)NC(=O)C[C@@H]1CCCN1C(=O)[C@@H](N)Cc1ccc(O)cc1`, for which, in data set [1], the half-life worked out at 34 min. For the same compound, in data set [4], the EC50 amounted to 845 nM. Further, the Activity entry in data set [2] is “Dose-dependent effect”. In addition, the Ki in data set [3] was above 10000 nM; in data set [5], 27 nM.

The compound `NC(=O)[C@H](Cc1ccccc1)NC(=O)[C@H](Cc1ccccc1)NC(=O)[C@@H]1CCCN1C(=O)[C@@H](N)Cc1ccc(O)cc1` [ENDOMORPHIN 2] came in with a half-life in data set [1] of 5.8 min. In data set [2], the Activity entry was “Dose-dependent effect”.

Regarding `NC(=O)[C@H](Cc1ccccc1)NC(=O)[C@H](Cc1ccccc1)NC(=O)[C@@H]1CC=CC[C@@H]1NC(=O)[C@@H](N)Cc1ccc(O)cc1`, in data set [2], the Activity entry is “Dose-dependent effect”. In addition, in data set [3], the Ki was above 10000 nM.

In turn, `NC(=O)[C@H](Cc1ccccc1)NC(=O)[C@H](Cc1ccccc1)NC(=O)[C@H]1CC=C[C@H]1NC(=O)[C@@H](N)Cc1ccc(O)cc1` showed a half-life in data set [1] above 1200 min. Also, the Activity result in data set [2] is “Dose-dependent effect”. Further, the affinity in data set [3] corresponds to a Ki of 9930 nM.
